# ChEMBL document CHEMBL4138242, “Synthesis and antibacterial evaluation of novel cationic chalcone derivatives possessing broad spectrum antibacterial activity” (Eur J Med Chem, 2018)
# What was measured:
# [1] = system: Salmonella enterica; assay: Antibacterial activity against Salmonella enterica ATCC 13076 after 16 to 20 hrs by broth microdilution method; assay type: functional
# Summary of the method: (§1)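 Broth microdilution per CLSI. Bacteria grown 4-6 h (about 10⁸ CFU/mL), then diluted to about 10⁶ CFU/mL. Medium: Mueller-Hinton broth, except Luria-Bertani broth for E. coli. Compounds in sterile water, twofold series 256-0.5 µg/mL, mixed 1:1 with inoculum, 37 °C for 16-20 h. MIC is the lowest concentration without visible growth. Duplicate wells; experiment repeated at least twice.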
# [2] = Hemolytic activity in sheep RBC after 1 hr; assay type: ADME, cell-based, Ovis aries, Erythrocyte; conditions: sheep red blood cells (erythrocytes)
# Summary of the method: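 Sheep red blood cells (150 µL suspension) mixed with 50 µL of compound dilutions (5120-10 µg/mL), 1 h at 37 °C, then centrifuged. Supernatant read at 540 nm. Percent hemolysis calculated relative to RBC-only control (0%) and 0.1% Triton X-100 (100%).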
# [3] = system: Staphylococcus aureus; assay: Antibacterial activity against Staphylococcus aureus ATCC 29213 after 16 to 20 hrs by broth microdilution method; assay type: functional; summary of the method: as §1
# [4] = system: Escherichia coli; assay: Antibacterial activity against Escherichia coli ATCC 25922 after 16 to 20 hrs by broth microdilution method; assay type: functional; summary of the method: as §1
# [5] = system: Enterococcus faecalis; assay: Antibacterial activity against Enterococcus faecalis ATCC 29212 after 16 to 20 hrs by broth microdilution method; assay type: functional; summary of the method: as §1
# [6] = system: Klebsiella pneumoniae; assay: Antibacterial activity against drug-resistant carbapenemase producing Klebsiella pneumoniae clinical isolate KP-14-8 after 16 to 20 hrs by broth microdilution method; assay type: functional
# Summary of the method: (§2)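 CLSI broth microdilution in Mueller-Hinton broth. A 4-6 h culture was diluted to about 10⁶ CFU/mL and mixed 1:1 with compound dilutions prepared at 256 to 0.5 µg/mL from aqueous stocks. Plates were incubated at 37 °C for 16-20 h and read visually for MIC. Each concentration was run in duplicate, and the experiment was repeated at least twice. Vancomycin and meropenem were comparators.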
# [7] = system: Klebsiella pneumoniae; assay: Antibacterial activity against drug-resistant carbapenemase producing Klebsiella pneumoniae clinical isolate EC-13-23 after 16 to 20 hrs by broth microdilution method; assay type: functional; summary of the method: as §2
# [8] = system: Klebsiella pneumoniae; assay: Antibacterial activity against drug-resistant carbapenemase producing Klebsiella pneumoniae clinical isolate KP-14-45 after 16 to 20 hrs by broth microdilution method; assay type: functional; summary of the method: as §2
# [9] = system: Staphylococcus aureus; assay: Antibacterial activity against methicillin-resistant Staphylococcus aureus clinical isolate 0831010 after 16 to 20 hrs by broth microdilution method; assay type: functional; summary of the method: as §2
# [10] = system: Klebsiella pneumoniae; assay: Antibacterial activity against drug-resistant carbapenemase producing Klebsiella pneumoniae clinical isolate KP-14-2 after 16 to 20 hrs by broth microdilution method; assay type: functional; summary of the method: as §2
# [11] = system: Escherichia coli; assay: Antibacterial activity against drug-resistant NDM1 producing Escherichia coli clinical isolate Ecl-13-62 after 16 to 20 hrs by broth microdilution method; assay type: functional; summary of the method: as §2
# [12] = system: Klebsiella pneumoniae; assay: Antibacterial activity against drug-resistant carbapenemase producing Klebsiella pneumoniae clinical isolate KP-14-1 after 16 to 20 hrs by broth microdilution method; assay type: functional; summary of the method: as §2
# [13] = system: Staphylococcus aureus; assay: Antibacterial activity against methicillin-resistant Staphylococcus aureus clinical isolate 1208143 after 16 to 20 hrs by broth microdilution method; assay type: functional; summary of the method: as §2
# [14] = system: Escherichia coli; assay: Antibacterial activity against drug-resistant NDM1 producing Escherichia coli clinical isolate Ecl-14-58 after 16 to 20 hrs by broth microdilution method; assay type: functional; summary of the method: as §2
# [15] = system: Escherichia coli; assay: Antibacterial activity against drug-resistant NDM1 producing Escherichia coli clinical isolate CF-15-61 after 16 to 20 hrs by broth microdilution method; assay type: functional; summary of the method: as §2
# [16] = system: Staphylococcus aureus; assay: Antibacterial activity against methicillin-resistant Staphylococcus aureus clinical isolate 1-may after 16 to 20 hrs by broth microdilution method; assay type: functional; summary of the method: as §2
# [17] = system: Escherichia coli; assay: Antibacterial activity against drug-resistant NDM1 producing Escherichia coli clinical isolate EC-14-54 after 16 to 20 hrs by broth microdilution method; assay type: functional; summary of the method: as §2
# [18] = system: Staphylococcus aureus; assay: Antibacterial activity against methicillin-resistant Staphylococcus aureus clinical isolate 1105183 cono7 after 16 to 20 hrs by broth microdilution method; assay type: functional; summary of the method: as §2
# [19] = system: Klebsiella pneumoniae; assay: Antibacterial activity against drug-resistant carbapenemase producing Klebsiella pneumoniae clinical isolate KP-14-3 after 16 to 20 hrs by broth microdilution method; assay type: functional; summary of the method: as §2
# [20] = system: Escherichia coli; assay: Antibacterial activity against drug-resistant NDM1 producing Escherichia coli clinical isolate CF-13-61 after 16 to 20 hrs by broth microdilution method; assay type: functional; summary of the method: as §2
# [21] = system: Klebsiella pneumoniae; assay: Antibacterial activity against drug-resistant carbapenemase producing Klebsiella pneumoniae clinical isolate KP-14-18 after 16 to 20 hrs by broth microdilution method; assay type: functional; summary of the method: as §2
# [22] = system: Escherichia coli; assay: Antibacterial activity against drug-resistant NDM1 producing Escherichia coli clinical isolate Ecl-14-56 after 16 to 20 hrs by broth microdilution method; assay type: functional; summary of the method: as §2
# [23] = system: Escherichia coli; assay: Antibacterial activity against drug-resistant NDM1 producing Escherichia coli clinical isolate SM-15-84 after 16 to 20 hrs by broth microdilution method; assay type: functional; summary of the method: as §2
# [24] = system: Klebsiella pneumoniae; assay: Antibacterial activity against drug-resistant carbapenemase producing Klebsiella pneumoniae clinical isolate KP-14-5 after 16 to 20 hrs by broth microdilution method; assay type: functional; summary of the method: as §2
# [25] = system: Klebsiella pneumoniae; assay: Antibacterial activity against drug-resistant carbapenemase producing Klebsiella pneumoniae clinical isolate KP-13-45 after 16 to 20 hrs by broth microdilution method; assay type: functional; summary of the method: as §2
# [26] = system: Klebsiella pneumoniae; assay: Antibacterial activity against drug-resistant carbapenemase producing Klebsiella pneumoniae clinical isolate KP-14-4 after 16 to 20 hrs by broth microdilution method; assay type: functional; summary of the method: as §2
# [27] = system: Staphylococcus aureus; assay: Antibacterial activity against methicillin-resistant Staphylococcus aureus clinical isolate 0906202 after 16 to 20 hrs by broth microdilution method; assay type: functional; summary of the method: as §2
# [28] = system: Escherichia coli; assay: Antibacterial activity against drug-resistant NDM1 producing Escherichia coli clinical isolate EA-14-61 after 16 to 20 hrs by broth microdilution method; assay type: functional; summary of the method: as §2
# [29] = system: Klebsiella pneumoniae; assay: Antibacterial activity against drug-resistant carbapenemase producing Klebsiella pneumoniae clinical isolate KP-13-54 after 16 to 20 hrs by broth microdilution method; assay type: functional; summary of the method: as §2
# [30] = system: Escherichia coli; assay: Antibacterial activity against drug-resistant NDM1 producing Escherichia coli clinical isolate 1460 after 16 to 20 hrs by broth microdilution method; assay type: functional; summary of the method: as §2
# [31] = system: Staphylococcus aureus; assay: Antibacterial activity against methicillin-resistant Staphylococcus aureus clinical isolate 20131012632sau after 16 to 20 hrs by broth microdilution method; assay type: functional; summary of the method: as §2
# [32] = system: Escherichia coli; assay: Antibacterial activity against drug-resistant NDM1 producing Escherichia coli clinical isolate KP-13-58 after 16 to 20 hrs by broth microdilution method; assay type: functional; summary of the method: as §2
# [33] = system: Escherichia coli; assay: Antibacterial activity against drug-resistant NDM1 producing Escherichia coli clinical isolate Ecl-14-59 after 16 to 20 hrs by broth microdilution method; assay type: functional; summary of the method: as §2
# [34] = system: Escherichia coli; assay: Antibacterial activity against drug-resistant NDM1 producing Escherichia coli clinical isolate EC-13-49 after 16 to 20 hrs by broth microdilution method; assay type: functional; summary of the method: as §2
# [35] = system: Staphylococcus aureus; assay: Antibacterial activity against methicillin-resistant Staphylococcus aureus clinical isolate 1104060 after 16 to 20 hrs by broth microdilution method; assay type: functional; summary of the method: as §2
# [36] = system: Staphylococcus aureus; assay: Antibacterial activity against methicillin-resistant Staphylococcus aureus clinical isolate 1207007 after 16 to 20 hrs by broth microdilution method; assay type: functional; summary of the method: as §2
# [37] = system: Klebsiella pneumoniae; assay: Antibacterial activity against drug-resistant carbapenemase producing Klebsiella pneumoniae clinical isolate KP-13-55 after 16 to 20 hrs by broth microdilution method; assay type: functional; summary of the method: as §2
# [38] = system: Staphylococcus aureus; assay: Antibacterial activity against methicillin-resistant Staphylococcus aureus clinical isolate 20130911034sau after 16 to 20 hrs by broth microdilution method; assay type: functional; summary of the method: as §2
structure (smiles),measurement,setting,value
CCCCCCCC[N+](C)(C)CC(=O)Nc1ccc(C(=O)/C=C/c2ccccn2)cc1.[Cl-],MIC,[1],32 µg/mL
same,HC50 at 1 h,[2],187 µg/mL
same,MIC,[3],4 µg/mL
same,MIC,[4],16 µg/mL
same,MIC,[5],8 µg/mL
CCCCCCCC[N+](C)(C)CC(=O)Nc1ccc(C(=O)/C=C/c2c(F)cccc2F)cc1.[Cl-],MIC,[1],128 µg/mL
same,HC50 at 1 h,[2],50 µg/mL
same,MIC,[3],32 µg/mL
same,MIC,[4],128 µg/mL
same,MIC,[5],32 µg/mL
CCCCCCCCCCCCCC[N+](C)(C)CC(=O)Nc1ccc(C(=O)/C=C/c2ccccc2F)cc1.[Cl-],MIC,[1],> 128 µg/mL
same,HC50 at 1 h,[2],192 µg/mL
same,MIC,[3],8 µg/mL
same,MIC,[4],> 128 µg/mL
same,MIC,[5],> 128 µg/mL
CCCCCCCC[N+](C)(C)CC(=O)Nc1cccc(C(=O)/C=C/c2cccs2)c1.[Cl-],MIC,[1],16 µg/mL
same,HC50 at 1 h,[2],249 µg/mL
same,MIC,[3],2 µg/mL
same,MIC,[4],16 µg/mL
same,MIC,[5],4 µg/mL
CCCCCCCC[N+](C)(C)CC(=O)Nc1ccc(C(=O)/C=C/c2ccco2)cc1.[Cl-],MIC,[6],16 µg/mL
same,MIC,[7],8 µg/mL
same,MIC,[8],32 µg/mL
same,MIC,[1],16 µg/mL
same,MIC,[9],2 µg/mL
same,MIC,[10],2 µg/mL
same,MIC,[11],8 µg/mL
same,MIC,[12],32 µg/mL
same,MIC,[13],2 µg/mL
same,MIC,[14],16 µg/mL
same,MIC,[15],16 µg/mL
same,MIC,[16],4 µg/mL
same,MIC,[17],32 µg/mL
same,MIC,[18],4 µg/mL
same,MIC,[19],32 µg/mL
same,MIC,[20],64 µg/mL
same,MIC,[21],32 µg/mL
same,HC50 at 1 h,[2],137 µg/mL
same,MIC,[22],16 µg/mL
same,MIC,[23],32 µg/mL
same,MIC,[24],16 µg/mL
same,MIC,[25],32 µg/mL
same,MIC,[26],16 µg/mL
same,MIC,[27],16 µg/mL
same,MIC,[28],16 µg/mL
same,MIC,[3],1 µg/mL
same,MIC,[29],16 µg/mL
same,MIC,[4],4 µg/mL
same,MIC,[5],4 µg/mL
same,MIC,[30],16 µg/mL
same,MIC,[31],8 µg/mL
same,MIC,[32],4 µg/mL
same,MIC,[33],16 µg/mL
same,MIC,[34],16 µg/mL
same,MIC,[35],32 µg/mL
same,MIC,[36],2 µg/mL
same,MIC,[37],32 µg/mL
same,MIC,[38],2 µg/mL
CCCCCCCCCCCC[N+](C)(C)CC(=O)Nc1ccc(C(=O)/C=C/c2ccccc2F)cc1.[Cl-],MIC,[1],32 µg/mL
same,HC50 at 1 h,[2],293 µg/mL
same,MIC,[3],4 µg/mL
same,MIC,[4],16 µg/mL
same,MIC,[5],8 µg/mL
C[C@@H](O)[C@H]1C(=O)N2C(C(=O)O)=C(S[C@@H]3CN[C@H](C(=O)N(C)C)C3)[C@H](C)[C@H]12 [MEROPENEM],MIC,[4],< 0.125 µg/mL
CCCCCCCC[N+](C)(C)CC(=O)Nc1ccc(C(=O)/C=C/c2cccc(F)c2)cc1.[Cl-],MIC,[1],> 128 µg/mL
same,HC50 at 1 h,[2],68 µg/mL
same,MIC,[3],32 µg/mL
same,MIC,[4],> 128 µg/mL
same,MIC,[5],64 µg/mL
CCCCCCCC[N+](C)(C)CC(=O)Nc1ccc(C(=O)/C=C/c2ccncc2)cc1.[Cl-],MIC,[1],32 µg/mL
same,HC50 at 1 h,[2],200 µg/mL
same,MIC,[3],4 µg/mL
same,MIC,[4],16 µg/mL
same,MIC,[5],8 µg/mL
